ChEMBL document CHEMBL5058577, “EUbOPEN Chemogenomics Library 2 (Multiplex)” (2022)

Tested on: HEK-293T
Assay: Multiplex assay against HEK293T
Type: toxicity, cell-based
Conditions: human
How it was run: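 Cells were classed with CellPathfinder machine-learning gating, first as Hoechst high-intensity objects or normal cells, then (normal cells) as healthy, pyknosed or fragmented nuclei, and finally (pyknosed cells) as mitotic or apoptotic. Staining of live cells at seeding used Hoechst33342, BioTracker Green Microtubule Cytoskeleton Dye, MitoTracker Red and Annexin V Alexa Fluor 680, with imaging on a CQ1 microscope at 37°C and 5% CO2 after compound addition. Tubulin, mitochondrial-mass and membrane-permeability phenotypes are per cents of healthy-nucleus cells.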

[1] = 12 h, 1 µM, compound concentration 1 uM, replicate 1
[2] = 12 h, 1 µM, compound concentration 1 uM, replicate 2
[3] = 12 h, 10 µM, compound concentration 10 uM, replicate 1
[4] = 12 h, 10 µM, compound concentration 10 uM, replicate 2
[5] = 24 h, 1 µM, compound concentration 1 uM, replicate 1
[6] = 24 h, 1 µM, compound concentration 1 uM, replicate 2
[7] = 24 h, 10 µM, compound concentration 10 uM, replicate 1
[8] = 24 h, 10 µM, compound concentration 10 uM, replicate 2
[9] = 48 h, 1 µM, compound concentration 1 uM, replicate 1
[10] = 48 h, 1 µM, compound concentration 1 uM, replicate 2
[11] = 48 h, 10 µM, compound concentration 10 uM, replicate 1
[12] = 48 h, 10 µM, compound concentration 10 uM, replicate 2

CC1(COc2ccc3c(c2)ncn3-c2ccc3cccc(N4CCC(N)CC4)c3n2)COC1 [CRENOLANIB]
Population Apoptotic (%) [1]: 58% | Population Fragmented Nuclei (%) [1]: 14% | Population Healthy Nuclei (%) [1]: 79% | Population Hoechst High Intensity Objects (%) [1]: 3% | Population Membrane Permeable-Phenotype (%) [1]: 2% | Population Mitochondria Different-Phenotype (%) [1]: 23% | Population Mitotic Cells (%) [1]: 41% | Population Normal (%) [1]: 96% | Population Pyknosed Nuclei (%) [1]: 6% | Population Tubulin-Different-Phenotype (%) [1]: 46% | Total Cell Count [1]: 412 | Population Apoptotic (%) [2]: 34% | Population Fragmented Nuclei (%) [2]: 10% | Population Healthy Nuclei (%) [2]: 80% | Population Hoechst High Intensity Objects (%) [2]: 6% | Population Membrane Permeable-Phenotype (%) [2]: 1% | Population Mitochondria Different-Phenotype (%) [2]: 51% | Population Mitotic Cells (%) [2]: 65% | Population Normal (%) [2]: 93% | Population Pyknosed Nuclei (%) [2]: 8% | Population Tubulin-Different-Phenotype (%) [2]: 51% | Total Cell Count [2]: 332 | Population Apoptotic (%) [3]: 69% | Population Fragmented Nuclei (%) [3]: 67% | Population Healthy Nuclei (%) [3]: 13% | Population Hoechst High Intensity Objects (%) [3]: 67% | Population Membrane Permeable-Phenotype (%) [3]: 0% | Population Mitochondria Different-Phenotype (%) [3]: 84% | Population Mitotic Cells (%) [3]: 30% | Population Normal (%) [3]: 32% | Population Pyknosed Nuclei (%) [3]: 18% | Population Tubulin-Different-Phenotype (%) [3]: 68% | Total Cell Count [3]: 423 | Population Apoptotic (%) [4]: 55% | Population Fragmented Nuclei (%) [4]: 64% | Population Healthy Nuclei (%) [4]: 17% | Population Hoechst High Intensity Objects (%) [4]: 69% | Population Mitochondria Different-Phenotype (%) [4]: 90% | Population Mitotic Cells (%) [4]: 45% | Population Normal (%) [4]: 30% | Population Pyknosed Nuclei (%) [4]: 17% | Population Tubulin-Different-Phenotype (%) [4]: 50% | Total Cell Count [4]: 376 | Population Apoptotic (%) [5]: 29% | Population Fragmented Nuclei (%) [5]: 20% | Population Healthy Nuclei (%) [5]: 66% | Population Hoechst High Intensity Objects (%) [5]: 2% | Population Membrane Permeable-Phenotype (%) [5]: 2% | Population Mitochondria Different-Phenotype (%) [5]: 22% | Population Mitotic Cells (%) [5]: 70% | Population Normal (%) [5]: 97% | Population Pyknosed Nuclei (%) [5]: 12% | Population Tubulin-Different-Phenotype (%) [5]: 23% | Total Cell Count [5]: 547 | Population Apoptotic (%) [6]: 45% | Population Fragmented Nuclei (%) [6]: 15% | Population Healthy Nuclei (%) [6]: 73% | Population Hoechst High Intensity Objects (%) [6]: 6% | Population Membrane Permeable-Phenotype (%) [6]: 1% | Population Mitochondria Different-Phenotype (%) [6]: 33% | Population Mitotic Cells (%) [6]: 54% | Population Normal (%) [6]: 93% | Population Pyknosed Nuclei (%) [6]: 11% | Population Tubulin-Different-Phenotype (%) [6]: 35% | Total Cell Count [6]: 415 | Population Apoptotic (%) [7]: 72% | Population Fragmented Nuclei (%) [7]: 60% | Population Healthy Nuclei (%) [7]: 16% | Population Hoechst High Intensity Objects (%) [7]: 56% | Population Membrane Permeable-Phenotype (%) [7]: 0% | Population Mitochondria Different-Phenotype (%) [7]: 89% | Population Mitotic Cells (%) [7]: 27% | Population Normal (%) [7]: 43% | Population Pyknosed Nuclei (%) [7]: 23% | Population Tubulin-Different-Phenotype (%) [7]: 92% | Total Cell Count [7]: 394 | Population Fragmented Nuclei (%) [8]: 69% | Population Healthy Nuclei (%) [8]: 15% | Population Hoechst High Intensity Objects (%) [8]: 63% | Population Mitochondria Different-Phenotype (%) [8]: 94% | Population Normal (%) [8]: 36% | Population Pyknosed Nuclei (%) [8]: 14% | Population Tubulin-Different-Phenotype (%) [8]: 73% | Total Cell Count [8]: 334 | Population Apoptotic (%) [9]: 29% | Population Fragmented Nuclei (%) [9]: 19% | Population Healthy Nuclei (%) [9]: 72% | Population Hoechst High Intensity Objects (%) [9]: 1% | Population Membrane Permeable-Phenotype (%) [9]: 1% | Population Mitochondria Different-Phenotype (%) [9]: 17% | Population Mitotic Cells (%) [9]: 70% | Population Normal (%) [9]: 98% | Population Pyknosed Nuclei (%) [9]: 7% | Population Tubulin-Different-Phenotype (%) [9]: 10% | Total Cell Count [9]: 844 | Population Apoptotic (%) [10]: 47% | Population Fragmented Nuclei (%) [10]: 23% | Population Healthy Nuclei (%) [10]: 70% | Population Mitochondria Different-Phenotype (%) [10]: 21% | Population Mitotic Cells (%) [10]: 52% | Population Pyknosed Nuclei (%) [10]: 6% | Population Tubulin-Different-Phenotype (%) [10]: 14% | Total Cell Count [10]: 639 | Population Apoptotic (%) [11]: 86% | Population Fragmented Nuclei (%) [11]: 51% | Population Healthy Nuclei (%) [11]: 17% | Population Hoechst High Intensity Objects (%) [11]: 41% | Population Membrane Permeable-Phenotype (%) [11]: 0% | Population Mitochondria Different-Phenotype (%) [11]: 97% | Population Mitotic Cells (%) [11]: 13% | Population Normal (%) [11]: 59% | Population Pyknosed Nuclei (%) [11]: 30% | Population Tubulin-Different-Phenotype (%) [11]: 95% | Total Cell Count [11]: 400 | Population Apoptotic (%) [12]: 84% | Population Fragmented Nuclei (%) [12]: 47% | Population Healthy Nuclei (%) [12]: 22% | Population Hoechst High Intensity Objects (%) [12]: 49% | Population Mitochondria Different-Phenotype (%) [12]: 96% | Population Mitotic Cells (%) [12]: 15% | Population Normal (%) [12]: 50% | Population Tubulin-Different-Phenotype (%) [12]: 96% | Total Cell Count [12]: 298
